Data on two compounds can be found in ChEMBL document CHEMBL4007489, “First Bispecific Inhibitors of the Epidermal Growth Factor Receptor Kinase and the NF-κB Activity As Novel Anticancer Agents” (J Med Chem, 2017).

SMILES strings stand for the structures. The source made the active and inactive calls. The calls are words filed in the database; no cut-off is given here.

Data set [1] concerns the target Transcription factor p65 (Homo sapiens) (UniProt Q04206). Description: Inhibition of IL-1beta-stimulated nuclear translocation of GFP-tagged NF-kappaB-p65 (unknown origin) expressed in CHO cells at 15 uM preincubated with IL-1beta for 30 mins followed by compound addition by fluorescence assay. In kind it is cell-based.
The next data set in a line: cells. The class given is cell-based. As to conditions: Homo sapiens, U-937.
The subject of data set [2] is MDA-MB-231. Description: cells. In kind it is functional. The following applies: Homo sapiens, MDA-MB-231, 48 h.
Another data set relates to A549. Description: cells. The class given is functional. As to conditions: Homo sapiens, A549, 48 h.
Data set [3] concerns the target T1, MAP kinase-interacting serine/threonine-protein kinase 2 (Homo sapiens, UniProt Q9HBH9). As to the kind of experiment: Inhibition of human full length N-terminal GST-tagged MNK2 expressed in baculovirus expression system.
Target sequence in this assay (Q9HBH9 whole entry): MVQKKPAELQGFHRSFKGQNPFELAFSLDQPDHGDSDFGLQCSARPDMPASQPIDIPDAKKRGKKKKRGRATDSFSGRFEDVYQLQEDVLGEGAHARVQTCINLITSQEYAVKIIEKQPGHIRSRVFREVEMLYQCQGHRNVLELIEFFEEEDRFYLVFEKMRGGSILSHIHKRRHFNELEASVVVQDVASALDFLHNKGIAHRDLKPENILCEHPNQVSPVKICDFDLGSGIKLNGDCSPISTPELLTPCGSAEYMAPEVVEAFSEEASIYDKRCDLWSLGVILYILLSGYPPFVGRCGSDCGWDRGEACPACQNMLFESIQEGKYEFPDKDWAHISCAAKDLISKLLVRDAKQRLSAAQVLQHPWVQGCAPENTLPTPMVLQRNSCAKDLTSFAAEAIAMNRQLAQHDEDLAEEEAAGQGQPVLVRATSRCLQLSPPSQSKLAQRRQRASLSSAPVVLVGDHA
Data set [4] concerns the target Serine/threonine-protein kinase pim-1 (Homo sapiens, UniProt P11309). As to the kind of experiment: Inhibition of human recombinant full length His-tagged PIM-1 expressed in baculovirus expression system.
For data set [5], the target named is T1, MAP kinase-interacting serine/threonine-protein kinase 2. As to the kind of experiment: Inhibition of human full length N-terminal GST-tagged MNK2 expressed in baculovirus expression system at 5 uM.
Target sequence in this assay (Q9HBH9 whole entry, looked up): as the sequence (Q9HBH9 whole entry) above
For data set [6], the target named is Receptor tyrosine-protein kinase erbB-4 (Homo sapiens) (UniProt Q15303). As to the kind of experiment: Inhibition of N-terminal GST-tagged human recombinant ERBB4 expressed in baculovirus expression system at 5 uM.
Chain of Receptor tyrosine-protein kinase erbB-4 (Homo sapiens) (Q15303 whole entry): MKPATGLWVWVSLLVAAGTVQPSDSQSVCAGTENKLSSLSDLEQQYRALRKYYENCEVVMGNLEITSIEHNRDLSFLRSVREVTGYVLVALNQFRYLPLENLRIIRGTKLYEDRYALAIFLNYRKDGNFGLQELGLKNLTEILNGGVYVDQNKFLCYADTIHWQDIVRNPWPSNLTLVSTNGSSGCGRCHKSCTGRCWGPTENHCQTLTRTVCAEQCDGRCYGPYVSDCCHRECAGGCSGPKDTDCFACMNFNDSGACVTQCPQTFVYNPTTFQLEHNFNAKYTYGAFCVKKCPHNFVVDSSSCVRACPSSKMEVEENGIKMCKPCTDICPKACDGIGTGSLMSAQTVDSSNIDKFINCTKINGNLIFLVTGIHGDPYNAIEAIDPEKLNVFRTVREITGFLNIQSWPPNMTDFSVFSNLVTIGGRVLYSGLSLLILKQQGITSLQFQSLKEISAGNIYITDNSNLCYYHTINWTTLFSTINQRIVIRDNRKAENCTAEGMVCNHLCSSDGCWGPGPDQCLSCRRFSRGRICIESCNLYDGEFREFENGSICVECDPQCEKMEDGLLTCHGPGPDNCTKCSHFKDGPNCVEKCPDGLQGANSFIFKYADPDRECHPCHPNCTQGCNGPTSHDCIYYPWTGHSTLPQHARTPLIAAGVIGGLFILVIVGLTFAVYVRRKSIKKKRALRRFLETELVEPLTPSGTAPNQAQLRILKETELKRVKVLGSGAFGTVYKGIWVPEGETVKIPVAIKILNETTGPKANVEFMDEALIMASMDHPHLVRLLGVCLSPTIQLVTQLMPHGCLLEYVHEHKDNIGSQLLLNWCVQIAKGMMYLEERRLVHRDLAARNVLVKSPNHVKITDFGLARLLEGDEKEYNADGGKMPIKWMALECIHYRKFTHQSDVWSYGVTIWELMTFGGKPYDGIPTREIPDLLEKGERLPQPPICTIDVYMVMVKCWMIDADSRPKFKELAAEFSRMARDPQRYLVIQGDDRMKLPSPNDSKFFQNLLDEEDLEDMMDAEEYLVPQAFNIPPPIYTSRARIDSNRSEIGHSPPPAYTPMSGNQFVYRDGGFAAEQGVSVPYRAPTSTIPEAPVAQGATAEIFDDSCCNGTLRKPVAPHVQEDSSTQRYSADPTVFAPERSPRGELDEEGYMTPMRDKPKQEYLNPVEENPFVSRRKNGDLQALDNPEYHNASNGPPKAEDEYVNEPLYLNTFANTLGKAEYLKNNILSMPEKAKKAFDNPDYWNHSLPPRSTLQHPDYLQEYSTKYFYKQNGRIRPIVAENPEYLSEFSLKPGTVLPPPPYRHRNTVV
Data set [7] addresses T2, Proteasome component C5 (Homo sapiens) (UniProt P20618).
T2 sequence (whole entry): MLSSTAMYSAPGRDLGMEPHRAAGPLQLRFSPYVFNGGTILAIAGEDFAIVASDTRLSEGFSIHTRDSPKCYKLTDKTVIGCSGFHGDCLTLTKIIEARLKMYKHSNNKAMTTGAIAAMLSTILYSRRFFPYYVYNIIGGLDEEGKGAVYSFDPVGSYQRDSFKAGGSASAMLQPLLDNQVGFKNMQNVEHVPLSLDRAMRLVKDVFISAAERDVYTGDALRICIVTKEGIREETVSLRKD
Description: Inhibition of caspase like activity of 26S proteasome derived from human MDA-MB-231 cells at 50 uM. The method in brief: (§1)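 Total protein extract from MDA-MB-231 cells served as the source of 26S proteasome. Trypsin-like, chymotrypsin-like and caspase-like activities were each measured with a specific fluorigenic peptide substrate.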

Data set [8] addresses Proteasome Macropain subunit (Homo sapiens) (UniProt P49721). Description: Inhibition of trypsin like activity of 26S proteasome derived from human MDA-MB-231 cells at 50 uM. The procedure, abridged:
as §1

Data set [9] has as its target T3, Proteasome Macropain subunit MB1 (Homo sapiens) (UniProt P28074).
T3 sequence (whole entry): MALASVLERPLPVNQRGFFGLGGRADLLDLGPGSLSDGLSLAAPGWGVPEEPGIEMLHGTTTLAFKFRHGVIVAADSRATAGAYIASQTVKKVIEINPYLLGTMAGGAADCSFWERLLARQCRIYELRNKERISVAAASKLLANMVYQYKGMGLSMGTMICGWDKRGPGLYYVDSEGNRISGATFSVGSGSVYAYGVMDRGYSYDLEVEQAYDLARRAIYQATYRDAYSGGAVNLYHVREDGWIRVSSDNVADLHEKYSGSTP
As to the kind of experiment: Inhibition of chymotrypsin like activity of 26S proteasome derived from human MDA-MB-231 cells at 50 uM. The procedure, abridged: as §1

In data set [10] the target is Transcription factor p65 (Homo sapiens) (UniProt Q04206). Description: Inhibition of TNFalpha-stimulated DNA binding activity of NF-kappaB-p65 in nuclear extracts of human MDA-MB-231 cells at 2.5 to 15 uM incubated for 12 hrs followed by TNFalpha stimulation measured after 20 mins by ELISA. The procedure, abridged:
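MDA-MB-231 cells exposed to compound or DMSO for 12 h, then TNFα (20 ng/mL final) for 20 min at 37 °C. Cells washed with ice-cold PBS, nuclear extracts prepared, protein measured by Bradford. 5 μg nuclear protein incubated on immobilized NF-κB response-element oligonucleotide, bound p65 detected by primary antibody and HRP secondary, absorbance 450 nm. Binding specificity checked with competing free oligonucleotide. Triplicates.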
A general note: In an ELISA, binding on a coated surface is turned into a signal by an enzyme label.

Data set [11] shares this target. As to the kind of experiment: Inhibition of TNFalpha-stimulated DNA binding activity of NF-kappaB-p65 in human MDA-MB-231 cells at 2.5 to 15 uM incubated for 12 hrs followed by TNFalpha stimulation measured after 20 mins by ELISA. The class given is cell-based. The method in brief: (§2)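 MDA-MB-231 cells treated with compound or DMSO for 12 h; in some runs TNFα (20 ng/mL final) added for a further 20 min at 37 °C. Nuclear extracts prepared on ice and protein measured by Bradford. 5 μg of extract incubated on plate-immobilized NF-κB response element oligonucleotide. Bound complexes detected with anti-p65 primary and HRP secondary antibody, read at 450 nm. Specificity checked by competition with free oligonucleotide; triplicates.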

The target is the same in data set [12]. Description: Inhibition of NF-kappaB-p65 binding to NF-kappaB response element oligonucleotide in nuclear extracts of 12 hrs compound pre-treated human MDA-MB-231 cells at 2.5 to 15 uM by ELISA. The procedure, abridged:
as §2

Data set [13] has the same target. Description: Inhibition of IL-1beta-stimulated nuclear translocation of GFP-tagged NF-kappaB-p65 (unknown origin) expressed in CHO cells at 15 uM preincubated with IL-1beta for 30 mins followed by compound addition in presence of Pluronic F127 by fluorescence assay. The class given is cell-based.
The species named for data set [14] is Homo sapiens. The following applies: at 10 µM.
Data set [15] is filed under the species Homo sapiens. As to conditions: at 2.5 to 15 µM.
Data set [16] is described as follows: in vitro. The following applies: chinese hamster, CHO-K1 cells.
Data set [17] can be described thus: in vitro. The following applies: human, HUVEC.
Data set [18] has as its target T4, Epidermal growth factor receptor (Homo sapiens, UniProt P00533). Description: biochemical. The class given is cell-based.
Data set [19] concerns MDA-MB-231. As to the kind of experiment: Potency index, ratio of gefitinib GI50 to compound GI50 for human MDA-MB-231 cells. In kind it is functional.
The nature of data set [20]: Selectivity ratio of GI50 for CHOK1 cells to GI50 for human A549 cells.
The nature of data set [21]: Selectivity ratio of GI50 for CHOK1 cells to GI50 for human MDA-MB-231 cells.
A short description of data set [22]: Selectivity ratio of GI50 for HUVEC to GI50 for human A549 cells.
The nature of data set [23]: Selectivity ratio of GI50 for HUVEC to GI50 for human MDA-MB-231 cells.
The target of data set [24] is T4, Epidermal growth factor receptor. The following applies: at 150 nM.

Chain of Transcription factor p65 (Homo sapiens) (Q04206 whole entry): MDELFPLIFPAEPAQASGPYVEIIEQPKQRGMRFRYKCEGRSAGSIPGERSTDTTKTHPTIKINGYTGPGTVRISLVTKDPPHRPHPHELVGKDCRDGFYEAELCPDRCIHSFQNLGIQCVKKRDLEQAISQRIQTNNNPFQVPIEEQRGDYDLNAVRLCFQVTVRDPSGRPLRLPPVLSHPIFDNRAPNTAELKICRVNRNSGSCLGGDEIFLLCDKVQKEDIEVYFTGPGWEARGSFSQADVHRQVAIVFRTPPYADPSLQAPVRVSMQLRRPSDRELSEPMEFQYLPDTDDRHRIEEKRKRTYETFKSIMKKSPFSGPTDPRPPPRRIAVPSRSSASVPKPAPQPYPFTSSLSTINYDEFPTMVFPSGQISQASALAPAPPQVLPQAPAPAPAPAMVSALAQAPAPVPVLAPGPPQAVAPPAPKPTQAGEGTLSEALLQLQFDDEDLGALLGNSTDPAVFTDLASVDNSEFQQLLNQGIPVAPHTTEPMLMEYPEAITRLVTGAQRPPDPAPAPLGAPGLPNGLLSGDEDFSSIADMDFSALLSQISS
Chain of Proteasome Macropain subunit (Homo sapiens) (P49721 whole entry): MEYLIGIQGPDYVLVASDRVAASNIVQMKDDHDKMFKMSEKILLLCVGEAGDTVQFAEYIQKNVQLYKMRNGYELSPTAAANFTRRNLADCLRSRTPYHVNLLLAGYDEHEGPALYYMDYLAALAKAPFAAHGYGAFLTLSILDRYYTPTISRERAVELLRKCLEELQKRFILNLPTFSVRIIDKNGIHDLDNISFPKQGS
T4 sequence (P00533 whole entry): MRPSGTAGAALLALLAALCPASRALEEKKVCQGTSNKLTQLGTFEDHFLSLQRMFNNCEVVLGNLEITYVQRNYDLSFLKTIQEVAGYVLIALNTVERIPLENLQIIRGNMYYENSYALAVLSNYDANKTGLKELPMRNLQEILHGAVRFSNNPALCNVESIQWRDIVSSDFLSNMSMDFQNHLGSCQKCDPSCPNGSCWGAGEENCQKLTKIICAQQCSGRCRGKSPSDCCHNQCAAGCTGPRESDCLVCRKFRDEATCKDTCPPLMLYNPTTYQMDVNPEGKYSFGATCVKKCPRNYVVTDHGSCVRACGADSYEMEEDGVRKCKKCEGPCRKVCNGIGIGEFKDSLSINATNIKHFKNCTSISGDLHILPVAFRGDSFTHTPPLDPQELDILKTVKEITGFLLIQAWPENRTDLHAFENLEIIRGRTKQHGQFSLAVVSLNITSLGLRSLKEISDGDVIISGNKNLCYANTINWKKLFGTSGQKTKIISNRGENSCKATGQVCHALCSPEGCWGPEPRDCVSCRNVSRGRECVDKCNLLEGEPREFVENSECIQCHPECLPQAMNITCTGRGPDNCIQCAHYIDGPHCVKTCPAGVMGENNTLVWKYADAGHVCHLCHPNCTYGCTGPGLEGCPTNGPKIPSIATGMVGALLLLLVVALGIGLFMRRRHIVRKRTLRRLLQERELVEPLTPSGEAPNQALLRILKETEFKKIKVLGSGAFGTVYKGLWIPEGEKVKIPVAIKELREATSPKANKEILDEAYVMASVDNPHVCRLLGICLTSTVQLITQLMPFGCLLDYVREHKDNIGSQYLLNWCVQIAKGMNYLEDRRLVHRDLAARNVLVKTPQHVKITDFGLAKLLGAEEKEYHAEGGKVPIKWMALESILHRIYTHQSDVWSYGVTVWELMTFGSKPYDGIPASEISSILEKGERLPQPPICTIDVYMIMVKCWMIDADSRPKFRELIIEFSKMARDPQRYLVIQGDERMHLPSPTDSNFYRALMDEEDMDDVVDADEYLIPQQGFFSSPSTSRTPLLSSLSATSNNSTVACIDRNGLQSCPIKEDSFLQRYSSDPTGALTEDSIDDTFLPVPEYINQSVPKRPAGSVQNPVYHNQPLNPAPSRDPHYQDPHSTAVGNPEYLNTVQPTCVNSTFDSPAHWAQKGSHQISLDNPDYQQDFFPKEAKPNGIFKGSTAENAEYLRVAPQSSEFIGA
Chain of Serine/threonine-protein kinase pim-1 (P11309 whole entry): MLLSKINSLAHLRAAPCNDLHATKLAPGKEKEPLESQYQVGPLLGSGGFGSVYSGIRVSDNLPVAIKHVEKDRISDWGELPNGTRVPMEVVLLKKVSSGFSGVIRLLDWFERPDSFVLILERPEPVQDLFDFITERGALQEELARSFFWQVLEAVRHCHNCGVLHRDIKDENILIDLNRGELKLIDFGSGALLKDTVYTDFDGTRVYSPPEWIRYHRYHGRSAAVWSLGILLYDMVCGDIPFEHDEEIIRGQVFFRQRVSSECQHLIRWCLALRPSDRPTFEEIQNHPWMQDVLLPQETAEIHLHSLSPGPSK

For `S=C(Nc1cccc(Cl)c1)Nc1ccc2ncnc(Nc3cccc(Br)c3)c2c1`, the inhibition entry in data set [1], in data set [7], in data set [8], in [9], in data set [10] and in [11] was “inactive” in each case. Besides, the inhibition result in [12] and in data set [13] was “inactive” throughout. Besides, the IC50 (commonly the concentration at which inhibition is half-maximal) in “cells” came to 1900 nM; in data set [3], 2700 nM; in data set [4], 1200 nM. Besides, the GI50 (in general, the concentration giving 50% growth inhibition) in the data set with MDA-MB-231 [2] stood at 2100 nM; in the data set with A549, 1600 nM. The inhibition (commonly the share of the control response that was lost under treatment) was 78% in data set [5], 54% in data set [6], 97.4% in the data set filed under Homo sapiens [14] and “Dose-dependent effect” in the data set filed under Homo sapiens [15]. Also, the values for the GI50 at 48 h in “in vitro [16]” and in “in vitro [17]” were 25700 nM and 11500 nM, respectively.

`Fc1ccc(NC(=S)Nc2ccc3ncnc(Nc4cccc(Br)c4)c3c2)cc1Cl`: the inhibition result in data set [1], in [7], in data set [8], in [9] and in [13] was “inactive” in each case. The IC50 amounted to 25.3 nM in [18] and 1000 nM in the data set “cells”. Also, the GI50 in the data set with MDA-MB-231 [2] was 300 nM; in the data set with A549, 1000 nM. The RatioGI50 in the data set on MDA-MB-231 [19] is reported as over 35; in [20] it was 52.1; in data set [21], 173.7; in data set [22] it was 14.8; in [23] it was 49.3. The inhibition in the data set listed under Homo sapiens [14] was found to be 100%; in data set [24] it was 74.1%. The results for the GI50 at 48 h in the data set “in vitro [16]” and in “in vitro [17]” were 52100 nM and 14800 nM, respectively.
